According to ChEMBL document CHEMBL1764949, “Microbial transformation of (+)-nootkatone and the antiproliferative activity of its metabolites” (2011):
In brackets after ≈: the same amount, converted by molar mass.

Experiments:
HL-60 = assay: Antiproliferative activity against human HL60 cells by MTT assay; format: functional; conditions: read-out: ID50 (the source's name)
Method in brief: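 HL-60 promyelocytic leukemia cells in suspension in RPMI 1640 with 10% FBS, 2 mM glutamine, 1 mM pyruvate, glucose, antibiotics, 37 °C, 5% CO₂. Plated 10⁴ cells/well 24 h before dosing. Exposed 72 h to 0.1–100 µg/ml, ethanol vehicle. MTT (5 mg/ml stock) added for the last 3–4 h. SDS/DMF lysis for 24 h, OD 570 nm. ID₅₀ mean ± SD. Triplicates, 3–5 experiments.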

A549 = assay: Antiproliferative activity against human A549 cells by […]; format: functional; conditions: read-out: ID50 (the source's name)
Method in brief: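 A549 human lung adenocarcinoma cells grown at 37 °C, 5% CO₂ in RPMI 1640+Opti-MEM (1:1) with 5% FBS, 2 mM glutamine, penicillin/streptomycin. Plated 10⁴ cells/well 24 h before dosing. Exposed 72 h to 0.1–100 µg/ml, ethanol vehicle. Cold 50% TCA fixation at 4 °C for 1 h, 0.4% SRB stain, OD 540 nm. ID₅₀ per experiment, mean ± SD. Triplicates, 3–5 experiments.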

Compound | IC50 (HL-60) [µg/mL] | IC50 (A549) [µg/mL]
C[C@@H]1CC(=O)C=C2CC[C@@H]([C@@]3(C)CO3)C[C@]21C | 27.6 (≈ 118 µM) | 167 (≈ 713 µM)
C=C(C)[C@@H]1C[C@@H](O)C2=CC(=O)C[C@@H](C)[C@]2(C)C1 | 25.7 (≈ 110 µM) | 62.7 (≈ 268 µM)
C=C(CO)[C@@H]1CCC2=CC(=O)C[C@@H](C)[C@]2(C)C1 | 4.4 (≈ 18.8 µM) | 36 (≈ 154 µM)
C[C@@H]1CC(=O)C=C2[C@H](O)C[C@H]([C@@]3(C)CO3)C[C@]21C | 345 (≈ 1380 µM) | 289 (≈ 1150 µM)
C[C@@H]1CC(=O)C=C2CC[C@@H](C(C)(O)CO)C[C@]21C (some centres undefined) | 284 (≈ 1130 µM) | 325 (≈ 1290 µM)
C[C@@H]1CC(=O)C=C2CC[C@](O)(C(C)(O)CO)C[C@]21C (some centres undefined) | 25.8 (≈ 96.1 µM) | 290 (≈ 1080 µM)
C=C(C)[C@@H]1CCC2=CC(=O)C[C@@H](C)[C@]2(C)C1 [NOOTKATONE] | 4.27 (≈ 19.6 µM) | 58.4 (≈ 267 µM)
